Results from ChEMBL document CHEMBL5113516, “2-(Fluoromethoxy)-4'-(S-methanesulfonimidoyl)-1,1'-biphenyl (UCM-1306), an Orally Bioavailable Positive Allosteric Modulator of the Human Dopamine D1 Receptor for Parkinson's Disease” (J Med Chem, 2022).
Activity calls are given as the source filed them. No cut-off for these calls is given here.

Assays:
[1] = biological target: D(1A) dopamine receptor (Homo sapiens) (UniProt P21728); experiment: Positive allosteric modulation of D1R expressed in human SK-N-MC cells assessed as potentiation of DA-induced cAMP production pretreated with compound for 15 mins followed by dopamine addition measured after 15 mins by HTRF assay relative to control; format: functional, cell-based; conditions: dose 0.1-10 µM, time 30.0 min
Sequence of D(1A) dopamine receptor (Homo sapiens) (P21728 whole entry): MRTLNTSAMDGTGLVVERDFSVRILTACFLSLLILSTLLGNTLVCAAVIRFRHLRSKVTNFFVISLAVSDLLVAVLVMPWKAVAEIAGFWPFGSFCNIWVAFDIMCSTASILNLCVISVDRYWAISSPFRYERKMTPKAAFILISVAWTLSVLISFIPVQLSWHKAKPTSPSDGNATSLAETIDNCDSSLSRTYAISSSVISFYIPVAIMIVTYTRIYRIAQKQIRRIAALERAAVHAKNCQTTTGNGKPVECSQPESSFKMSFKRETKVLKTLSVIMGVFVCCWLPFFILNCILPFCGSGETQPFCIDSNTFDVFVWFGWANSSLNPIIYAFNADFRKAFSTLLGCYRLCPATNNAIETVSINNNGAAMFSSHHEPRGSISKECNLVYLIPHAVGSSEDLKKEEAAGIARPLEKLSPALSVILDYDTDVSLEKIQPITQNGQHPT
In short: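 Human SK-N-MC neuroblastoma cells with endogenous D1R, seeded at 1×10^4 cells/well in Opti-MEM with 500 μM IBMX. Preincubated with 10 μM compound for 15 min at 25 °C, then dopamine concentration–response for 15 min at 25 °C. Lysed and cAMP read by HTRF. Change in dopamine Emax used; >20% potentiation taken as a potential PAM.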

Mus musculus [2] = experiment: Anti-parkinson activity in reserpine induced C57BL/6 mouse model assessed as decrease in locomotion at 100 to 400 mg/kg, ip measured for 60 mins; format: functional, organism-based; conditions: dose 100-400 mg/kg
In short: (§1)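 Male C57BL/6 mice (22–25 g), n = 10/group, given reserpine 2.5 mg/kg sc (DMSO/saline). 20 h later dosed with vehicle or 30 mg/kg po (5% NMP + 5% solutol HS-15 + 90% saline), and/or L-DOPA 100 or 400 mg/kg ip plus carbidopa 100 mg/kg ip 30 min before recording. Placed in cage 15 min after the po dose. Total distance travelled over 60 min by video tracking.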

Mus musculus [3] = experiment: Cognitive enhancing effect in C57BL/6J mouse assessed as ratio of novel to familiar at 1 mg/kg, ip by novel object recognition test; format: functional, organism-based; conditions: time 24-96 hrs
In short: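 Three-month-old male C57BL/6J mice, 8 per condition. After 5 min habituation to an empty 40 cm open field, given 1 mg/kg ip or vehicle (0.9% NaCl). 20 min later, 10 min acquisition with two identical objects. Later 10 min test sessions at 24 and 96 h. Nose/forepaw exploration scored. Discrimination ratio = (novel − familiar)/total exploration time.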

Mus musculus [4] = experiment: Anti-parkinson activity in reserpine induced C57BL/6 mouse model assessed as decrease in locomotion at 30 mg/kg, po measured for 60 mins; format: functional, organism-based; in short: as §1
[5] = Toxicity in cocaine-induced hyperactive C57BL/6 mouse model assessed as hyperlocomotion at 1 mg/kg, ip pretreated for 15 mins followed by cocaine addition measured after 15 mins; format: organism-based; conditions: in vivo, 0.5 h, time 30 min
In short: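 Three-month-old male C57BL/6J mice, 8 per group, habituated to injections for 5 days. Given 1 mg/kg ip in sterile saline (20 mL/kg) 15 min before cocaine 20 mg/kg sc. Placed in a 50 cm open field 5 min after cocaine. Horizontal locomotion (total distance, cm) video-tracked in 2 min blocks over 30 min.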

[6] = Ratio of drug concentration in brain to plasma in BALB/c mouse plasma at 5 mg/kg, po administered as single dose measured 0.5 to 4 hrs; format: ADME, organism-based; conditions: time 0.5-4 hrs
In short: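 Male BALB/c mice given a single oral dose of 5 mg/kg. Plasma, brain and CSF levels measured over time. Brain-to-plasma concentration ratios calculated between 0.5 and 4 h.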

[7] = filed as positive allosteric modulator

| Compound | Emax [1] [%] | other results |
| --- | --- | --- |
| CS(=N)(=O)c1ccc(-c2ncccc2OCF)cc1 (centres undefined) | 1 | – |
| CNS(=O)(=O)c1ccc(-c2ccccc2OCF)cc1 | 38 | – |
| CN=S(C)(=O)c1ccc(-c2ccccc2OCF)cc1 (centres undefined) | 30 | – |
| O=Cc1ccc(-c2ccccc2OC(F)F)cc1 | – | Emax [1, 7]: 45% |
| NS(=O)(=O)c1ccc(-c2ccccc2OCF)cc1 | 31 | – |
| N[C@@H](Cc1ccc(O)c(O)c1)C(=O)O | – | Activity (Mus musculus [2]): Active |
| O=C(O)c1ccc(-c2ccccc2OCF)cc1 | 7 | – |
| CS(=N)(=O)c1ccc(-c2ccccc2OCF)cc1 (racemic) | – | Activity (Mus musculus [3]): Active; Activity (Mus musculus [2]): Active; Activity (Mus musculus [4]): Active; Emax [1, 7]: 55%; Activity [5]: Non-Toxic; Kp [6]: 0.55 |
| CS(=N)(=O)c1ccc(-c2ccccc2OCF)cc1Cl (centres undefined) | 12 | – |
| CS(=N)(=O)c1ccc(-c2ccccc2OCF)c(Cl)c1 (centres undefined) | 20 | – |
| CCS(=N)(=O)c1ccc(-c2ccccc2OCF)cc1 (centres undefined) | – | Emax [1, 7]: 54% |
| C[S+]([O-])c1ccc(-c2ccccc2OCF)cc1 (racemic) | – | Emax [1, 7]: 60% |
| CC[S+]([O-])c1ccc(-c2ccccc2OCF)cc1 (centres undefined) | 16 | – |
| CC(=O)c1ccc(-c2ccccc2OCF)cc1 | 11 | – |
| O=Cc1ccc(-c2ccccc2SC(F)F)cc1 | – | Emax [1, 7]: 44% |
| COC(=O)c1ccc(-c2ccccc2OCF)cc1 | 28 | – |

Second part, led by results:

| Emax [1] [%] | Compound | other results |
| --- | --- | --- |
| 12 | O=Cc1cccc(-c2ccccc2OC(F)F)c1 | – |
| 25 | O=Cc1ccc(-c2cccc(OCF)c2)cc1 | – |
| 23 | O=Cc1cccc(-c2ccccc2OCF)c1 | – |
| 29 | O=Cc1ccc(-c2ccc(OCF)cc2)cc1 | – |
| 14 | O=Cc1ccc(-c2ccccc2SCF)cc1 | – |
| 16 | NC(=O)c1ccc(-c2ccccc2OCF)cc1 | – |
| 35 | O=Cc1ccc(-c2ccc(OC(F)F)cc2)cc1 | – |
| 37 | O=Cc1ccc(-c2cccc(OC(F)F)c2)cc1 | – |
